Active and inactive are the calls of the source. No cut-off for these calls is given here.
Legend:
[1] = tested on: Cryptococcus neoformans; assay: Antimelanogenic activity in non-melanized Cryptococcus neoformans var. grubii assessed as inhibition of pigmentation at 0.5 ug/mL after 10 days by microtiter plate assay in presence of 1 mM catecholamine; type: functional
Method in brief: (§1)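 Overnight non-melanized culture diluted in fresh defined minimal medium to OD about 0.010–0.020. Cells were exposed to compound from DMSO stock in microtiter wells containing 1 mM catecholamine (epinephrine, dopamine or L-dopa) and grown 10 days at 30 °C. Melanization/pigmentation was scored visually against cell-only and DMSO controls.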

[2] = tested on: Cryptococcus neoformans; assay: Antimelanogenic activity in non-melanized Cryptococcus neoformans var. grubii assessed as inhibition of pigmentation at 200 ug/mL after 10 days by microtiter plate assay in presence of 1 mM catecholamine; type: functional
Method in brief: (§2)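 Broth assay in microtiter plates. An overnight culture of non-melanized C. neoformans var. grubii is diluted in fresh defined minimal medium to OD about 0.010–0.020. It is exposed to single sublethal concentrations (from DMSO; cells/DMSO control) in medium with 1 mM catecholamine (epinephrine, dopamine or L-dopa) at 30 °C. Pigmentation is scored visually at 10 days, with an additional check at 21 days.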

[3] = tested on: Cryptococcus gattii; assay: Antifungal activity in Cryptococcus neoformans var. gattii assessed as clear halo diameter at 20 ug after 6 to 8 days by halo assay in presence of dopamine; type: functional, Cryptococcus bacillisporus; details: read-out: DIZ
Method in brief: (§3)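 Paper-disk diffusion halo assay on lawns of C. neoformans (MAT α; var. grubii H99 serotype A, var. gattii serotype B) in defined minimal medium agar with 1 mM catecholamine (L-dopa, dopamine or epinephrine). Compounds were dissolved in DMSO and applied to 6.5 mm disks, which were dried 3 h at RT. Plates were incubated at 30 °C for 6–8 days and the clear halo diameter was measured in mm.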

[4] = tested on: Cryptococcus neoformans; assay: Antifungal activity in Cryptococcus neoformans var. grubii assessed as clear halo diameter at 20 ug after 6 to 8 days by halo assay in presence of epinephrine; type: functional; details: read-out: DIZ; method in brief: as §3
[5] = tested on: Cryptococcus neoformans; assay: Antifungal activity in Cryptococcus neoformans var. grubii assessed as clear halo diameter at 2 ug after 6 days by halo assay in presence of 1 mM L-dopa; type: functional; method in brief: as §3
[6] = tested on: Cryptococcus neoformans; assay: Antifungal activity in Cryptococcus neoformans var. grubii assessed as clear halo diameter at 20 ug after 6 to 8 days by halo assay in presence of dopamine; type: functional; details: read-out: DIZ; method in brief: as §3
[7] = tested on: Cryptococcus gattii; assay: Antifungal activity in Cryptococcus neoformans var. gattii assessed as clear halo diameter at 20 ug after 6 to 8 days by halo assay in presence of epinephrine; type: functional, Cryptococcus bacillisporus; details: read-out: DIZ; method in brief: as §3
[8] = tested on: Cryptococcus neoformans; assay: Antifungal activity in Cryptococcus neoformans var. grubii assessed as clear halo diameter at 20 ug after 6 to 8 days by halo assay in presence of L-dopa; type: functional; details: read-out: DIZ; method in brief: as §3
[9] = tested on: Cryptococcus gattii; assay: Antifungal activity in Cryptococcus neoformans var. gattii assessed as clear halo diameter at 2 ug after 6 days by halo assay in presence of 1 mM L-dopa; type: functional, Cryptococcus bacillisporus; method in brief: as §3
[10] = tested on: Cryptococcus gattii; assay: Antifungal activity in Cryptococcus neoformans var. gattii assessed as clear halo diameter at 20 ug after 6 to 8 days by halo assay in presence of L-dopa; type: functional, Cryptococcus bacillisporus; details: read-out: DIZ; method in brief: as §3
[11] = tested on: Cryptococcus neoformans; assay: Antimelanogenic activity in non-melanized Cryptococcus neoformans var. grubii assessed as inhibition of pigmentation at 0.0625 ug/mL after 10 days by microtiter plate assay in presence of 1 mM catecholamine; type: functional; method in brief: as §1
[12] = tested on: Cryptococcus neoformans; assay: Antimelanogenic activity in non-melanized Cryptococcus neoformans var. grubii assessed as inhibition of pigmentation at 0.8 ug/mL after 10 days by microtiter plate assay in presence of 1 mM catecholamine; type: functional; method in brief: as §2
[13] = tested on: Cryptococcus neoformans; assay: Antimelanogenic activity in non-melanized Cryptococcus neoformans var. grubii assessed as onset day of melanization at 0.06 uM by drop test assay in presence of 1 mM L-dopa (reference value: 6 days); type: functional
Method in brief: (§4)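 Drop test. C. neoformans culture at 10^7 cells/mL is dosed with compound at 0, 0.06, 0.2, 0.6 and 2 μM. It is dropped onto defined minimal medium plates with 1 mM L-dopa and incubated at 30 °C until melanization occurs. The read-out is the onset day of melanization.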

[14] = tested on: Cryptococcus gattii; assay: Antimelanogenic activity in Cryptococcus neoformans var. gattii assessed as halo diameter surrounded by non-melanized cells at 20 ug after 6 to 8 days by halo assay in presence of L-dopa; type: functional, Cryptococcus bacillisporus; details: read-out: DIZ
Method in brief: (§5)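 Paper-disk diffusion halo assay on a lawn of C. neoformans (MAT α; var. grubii H99 serotype A, var. gattii serotype B). Medium is defined minimal medium agar with 1 mM catecholamine (L-dopa, dopamine or epinephrine). Compound is delivered from DMSO stock onto 6.5 mm disks, which are dried 3 h at RT. Incubation is 30 °C for 6–8 days. The read-out is halo diameter (mm), with the halo checked for non-melanized cells.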

[15] = tested on: Human immunodeficiency virus; assay: Inhibition of DNA polymerase activity of HIV reverse transcriptase at 10 uM
[16] = target: T1, Laccase (Trametes versicolor, UniProt O94222); assay: Inhibition of Trametes versicolor laccase assessed as production of dopachrome using 100 uM epinephrine as substrate preincubated for 30 mins before substrate addition
T1 sequence (O94222 whole entry): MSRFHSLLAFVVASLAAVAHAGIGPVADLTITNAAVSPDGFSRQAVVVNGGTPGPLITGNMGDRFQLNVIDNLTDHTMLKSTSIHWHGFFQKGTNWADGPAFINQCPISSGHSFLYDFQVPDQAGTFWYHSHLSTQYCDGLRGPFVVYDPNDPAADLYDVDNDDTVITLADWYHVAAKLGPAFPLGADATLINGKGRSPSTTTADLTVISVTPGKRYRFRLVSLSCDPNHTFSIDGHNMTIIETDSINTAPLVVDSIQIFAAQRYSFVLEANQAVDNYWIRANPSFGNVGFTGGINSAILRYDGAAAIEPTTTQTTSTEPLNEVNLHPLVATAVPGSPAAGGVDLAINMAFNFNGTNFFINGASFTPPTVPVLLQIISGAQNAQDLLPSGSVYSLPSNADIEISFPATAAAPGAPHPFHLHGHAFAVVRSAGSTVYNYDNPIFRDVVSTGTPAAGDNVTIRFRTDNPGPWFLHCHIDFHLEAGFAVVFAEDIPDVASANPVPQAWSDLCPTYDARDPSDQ
Method in brief: (§6)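 Cell-free assay with purified Trametes versicolor laccase. Inhibitor (0–1 mM range) is preincubated with the enzyme for 30 min before substrate is added. Substrates are epinephrine 100 μM, dopamine 200 μM or L-dopa 300 μM. Dopachrome formation is monitored colorimetrically at 480 nm. IC50 is taken from dose-response curves, mean of two experiments with SE; NaN3 is the positive control.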

[17] = tested on: Cryptococcus gattii; assay: Antimelanogenic activity in Cryptococcus neoformans var. gattii assessed as halo diameter surrounded by non-melanized cells at 10 ug after 6 days by halo assay in presence of 1 mM L-dopa; type: functional, Cryptococcus bacillisporus; method in brief: as §5
[18] = tested on: Cryptococcus neoformans; assay: Antimelanogenic activity in Cryptococcus neoformans var. grubii assessed as halo diameter surrounded by non-melanized cells at 20 ug after 6 to 8 days by halo assay in presence of epinephrine; type: functional; details: read-out: DIZ; method in brief: as §5
[19] = target: T1, Laccase; assay: Inhibition of Trametes versicolor laccase assessed as production of dopachrome using 200 uM dopamine as substrate preincubated for 30 mins before substrate addition; method in brief: as §6
[20] = tested on: Cryptococcus neoformans; assay: Antimelanogenic activity in non-melanized Cryptococcus neoformans var. grubii assessed as onset day of melanization at 0.6 uM by drop test assay in presence of 1 mM L-dopa (reference value: 6 days); type: functional; method in brief: as §4
[21] = tested on: Cryptococcus neoformans; assay: Antimelanogenic activity in non-melanized Cryptococcus neoformans var. grubii assessed as delay of melanization by drop test assay in presence of 1 mM L-dopa; type: functional; method in brief: as §4
[22] = tested on: Cryptococcus gattii; assay: Antimelanogenic activity in Cryptococcus neoformans var. gattii assessed as halo diameter surrounded by non-melanized cells at 20 ug after 6 to 8 days by halo assay in presence of dopamine; type: functional, Cryptococcus bacillisporus; details: read-out: DIZ; method in brief: as §5
[23] = target: T1, Laccase; assay: Inhibition of Trametes versicolor laccase assessed as production of dopachrome using 300 uM L-dopa as substrate preincubated for 30 mins before substrate addition; method in brief: as §6
[24] = Inhibition of laccase in Cryptococcus neoformans var. grubii assessed as production of dopachrome using 100 uM epinephrine as substrate preincubated for 30 mins before substrate addition
Method in brief: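 Whole-cell laccase assay. C. neoformans var. grubii is grown in asparagine salts without glucose to raise laccase, then permeabilized with toluene-ethanol (1:4). Inhibitor (0–1 mM range) is preincubated for 30 min before adding 100 μM epinephrine. Dopachrome is read at 480 nm. IC50 is the mean of two experiments with SE; NaN3 is the positive control.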

[25] = tested on: Cryptococcus neoformans; assay: Antimelanogenic activity in Cryptococcus neoformans var. grubii assessed as halo diameter surrounded by non-melanized cells at 20 ug after 6 to 8 days by halo assay in presence of L-dopa; type: functional; details: read-out: DIZ; method in brief: as §5
[26] = tested on: Cryptococcus neoformans; assay: Antimelanogenic activity in non-melanized Cryptococcus neoformans var. grubii assessed as onset day of melanization at 2 uM by drop test assay in presence of 1 mM L-dopa (reference value: 6 days); type: functional; method in brief: as §4
[27] = tested on: Cryptococcus neoformans; assay: Antimelanogenic activity in Cryptococcus neoformans var. grubii assessed as halo diameter surrounded by non-melanized cells at 10 ug after 6 days by halo assay in presence of 1 mM L-dopa; type: functional; method in brief: as §5
[28] = tested on: Cryptococcus neoformans; assay: Antimelanogenic activity in non-melanized Cryptococcus neoformans var. grubii assessed as inhibition of pigmentation at 0.8 ug/mL after 21 days by microtiter plate assay in presence of 1 mM catecholamine; type: functional; method in brief: as §2
[29] = tested on: Cryptococcus neoformans; assay: Antimelanogenic activity in Cryptococcus neoformans var. grubii assessed as halo diameter surrounded by non-melanized cells at 20 ug after 6 to 8 days by halo assay in presence of dopamine; type: functional; details: read-out: DIZ; method in brief: as §5
[30] = tested on: Cryptococcus gattii; assay: Antimelanogenic activity in Cryptococcus neoformans var. gattii assessed as halo diameter surrounded by non-melanized cells at 20 ug after 6 to 8 days by halo assay in presence of epinephrine; type: functional, Cryptococcus bacillisporus; details: read-out: DIZ; method in brief: as §5

Compound: Clc1ccc(COC(Cn2ccnc2)c2ccc(Cl)cc2Cl)c(Cl)c1 (centres undefined)
- Activity [1]: inactive

Compound: O=C(O)CNCP(=O)(O)O
- Activity [2]: inactive

Compound: C[C@@H]1[C@H](O)[C@@H](C)/C=C/C=C/C=C/C=C/C=C/C=C/C=C/[C@H](O[C@@H]2O[C@H](C)[C@@H](O)[C@H](N)[C@@H]2O)C[C@@H]2O[C@](O)(C[C@@H](O)C[C@@H](O)[C@H](O)CC[C@@H](O)C[C@@H](O)CC(=O)O[C@H]1C)C[C@H](O)[C@H]2C(=O)O [AMPHOTERICIN B]
- zone of inhibition at 20 µg/disc [3]: 22 mm
- zone of inhibition at 20 µg/disc [4]: 18 mm
- diameter of the inhibition zone (DIZ) [5]: 15.5 mm
- zone of inhibition at 20 µg/disc [6]: 18 mm
- zone of inhibition at 20 µg/disc [7]: 18 mm
- zone of inhibition at 20 µg/disc [8]: 21 mm
- diameter of the inhibition zone (DIZ) [9]: 10 mm
- zone of inhibition at 20 µg/disc [10]: 17 mm
- Activity [11]: inactive

Compound: CC[C@H]1CCCC[C@@]2(C[C@@H]3CC[C@@H]4[C@H](C(=O)OCCCCCCCCCCCCCCCC(=O)N(CCCN)CCCCN)[C@]5(CCC[C@@H](C)O5)NC(=[N+]34)N2)O1.[Cl-] [PTILOMYCALIN A]
- Activity [12]: Active
- Time [13]: 9 days
- zone of inhibition at 20 µg/disc [14]: 17 mm
- inhibition [15]: 60%
- IC50 [16]: 4.7 µM
- diameter of the inhibition zone (DIZ) [17]: 9.5 mm
- zone of inhibition at 20 µg/disc [18]: 12 mm
- IC50 [19]: 4.9 µM
- Time [20]: 20 days
- Activity [21]: Dose-dependent effect
- zone of inhibition at 20 µg/disc [22]: 18 mm
- IC50 [23]: 5.8 µM
- IC50 [24]: 7.3 µM
- zone of inhibition at 20 µg/disc [25]: 17 mm
- Time [26]: 25 days
- diameter of the inhibition zone (DIZ) [27]: 13.5 mm
- Activity [28]: Active
- zone of inhibition at 20 µg/disc [29]: 15 mm
- zone of inhibition at 20 µg/disc [30]: 12 mm

Compound: [N-]=[N+]=[N-] [SODIUM AZIDE]
- IC50 [16]: 263 µM
- IC50 [19]: 257 µM
- IC50 [23]: 279 µM
- IC50 [24]: 329 µM

Reference: ChEMBL document CHEMBL1914291, “Ptilomycalin A inhibits laccase and melanization in Cryptococcus neoformans” (Bioorg Med Chem, 2011)
